# Laboratory results published in PMC5903260 (British Journal of Clinical Pharmacology, 2018).
# Where two headings read alike, the source gives them in different places.
# Key:
# [1] = assay type: in vivo, human; conditions: for measured plasma concentrations of metabolites: all samples after regorafenib eye drops, below LLOQ (2 μg l^−1); for Cmax: C max
# Method in brief: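 Plasma was sampled from predose to 7 days after a single dose, or to 14 days after the last of 14 days' dosing, with dense early time points. Parent and metabolites M-2 and M-5 were measured by validated LC-MS/MS; LLOQ was 0.1 µg l⁻¹ for parent and 2 µg l⁻¹ for metabolites. AUC over dosing intervals, AUC₀₋tlast, Cav, Cmax, Cmin, t1/2 and accumulation ratios were derived, with log-normal ANOVA for dose proportionality.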
# [2] = Subject rating of treatment; assay type: in vivo, human; conditions: numerical rating scale 0 (none) to 10 (very severe); comparable with placebo
# [3] = cited from earlier work
# [4] = Safety, tolerability and functional ocular assessments in healthy volunteers; assay type: in vivo, human
# Method in brief: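 Randomized, double-masked, placebo-controlled ascending-dose design: four cohorts of 12 healthy men (9 active, 3 placebo). Drops of 30 mg ml⁻¹ (25 μl) were given to the left eye as 0.75 mg once, or 0.75 mg bid or tid for 14 days, or 1.5 mg tid for 3 days then both eyes to 14 days. Ocular symptoms were scored 5 min post-dose on a four-point scale. Visual acuity was tested at 4 m per ETDRS protocol.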
# [5] = all regorafenib cohorts pooled (n = 36)
smiles,measurement,setting,value
CNC(=O)c1cc(Oc2ccc(NC(=O)Nc3ccc(Cl)c(C(F)(F)F)c3)c(F)c2)cc[n+]1[O-] [M‐2],measured plasma concentrations of metabolites,[1],< 2 µg/L
NC(=O)c1cc(Oc2ccc(NC(=O)Nc3ccc(Cl)c(C(F)(F)F)c3)c(F)c2)cc[n+]1[O-] [M‐5],measured plasma concentrations of metabolites,[1],< 2 µg/L
CNC(=O)c1cc(Oc2ccc(NC(=O)Nc3ccc(Cl)c(C(F)(F)F)c3)c(F)c2)ccn1 [Regorafenib],pain and discomfort ratings,[2],mostly 0
same,apparent terminal elimination t1/2 after oral administration,[3],20 to 30 h
same,safety and tolerability over the dose range,"[4]; 0.75 mg single dose to 1.5 mg tid both eyes (9 mg day^−1), 30 mg ml^−1, 14 days",safe and well tolerated
same,"eyelid redness and oedema, conjunctival hyperaemia and oedema",[4]; across all regorafenib cohorts,mild and comparable with the effects of placebo
same,subjects with a burning sensation,[4]; [5],25%
same,subjects with a foreign body sensation,[4]; [5],17%
same,subjects with a transient reduction in visual acuity,[4]; [5],31%
same,subjects with blurred vision after solicited questioning,[4]; [5],97%
same,subjects with increased lacrimation,[4]; [5],8%
same,subjects with itching,[4]; [5],17%
same,subjects with lid oedema,[4]; [5],8%
same,subjects with ocular/conjunctival redness,[4]; [5],19%
same,effect on electrocardiographic parameters,"[4]; healthy volunteers, eye drops",No effect
same,C av0–8,"[1]; first dose, Cohort 1, 0.75 mg single dose, plasma, geometric mean/%CV (range)",0.0377 ng/mL
same,C av0–8,"[1]; first dose, Cohort 3, 0.75 mg tid (2.25 mg day^−1), plasma, geometric mean/%CV (range)",0.0352 ng/mL
same,C av0–8,"[1]; first dose, Cohort 4, 1.5 mg tid (9.0 mg day^−1), plasma, geometric mean/%CV (range)",0.0564 ng/mL
same,Tmax,"[1]; human, plasma, topical, tmax,md (time to reach maximum plasma concentration following multiple drug administration), individual subjects, after the last dose",0 to 12 h
same,Cav0–12md (average concentration over the 12h dosing interval),"[1]; last dose, 0.75 mg bid (Cohort 2)",3.39 ng/mL
same,"C av0–8,md","[1]; last dose, Cohort 3, 0.75 mg tid (2.25 mg day^−1), geometric mean/%CV (range)",4.01 ng/mL
same,"C av0–8,md","[1]; last dose, Cohort 4, 1.5 mg tid (9.0 mg day^−1), geometric mean/%CV (range)",12.2 ng/mL
same,AUC,"[1]; male, human, plasma, topical, 0.75 mg",40.7 ng·h/mL
same,AUC(0-t),"[1]; male, human, plasma, topical, 0.75 mg, AUC 0–8, first dose, Cohort 2, 0.75 mg bid (1.5 mg day^−1), geometric mean/%CV (range)",0.255 ng·h/mL
same,AUC(0-t),"[1]; male, human, plasma, topical, 0.75 mg, AUC 0–8, first dose, Cohort 3, 0.75 mg tid (2.25 mg day^−1), geometric mean/%CV (range)",0.282 ng·h/mL
same,AUC(0-t),"[1]; male, human, plasma, topical, 0.75 mg, AUC0–tlast, Cohort 1, 0.75 mg single dose",39.2 ng·h/mL
same,Cmax,"[1]; male, human, plasma, topical, 0.75 mg, first dose, Cohort 1, 0.75 mg single dose, geometric mean/%CV (range)",0.42 ng/mL
same,Cmax,"[1]; male, human, plasma, topical, 0.75 mg, first dose, Cohort 2, 0.75 mg bid (1.5 mg day^−1), geometric mean/%CV (range)",0.234 ng/mL
same,Cmax,"[1]; male, human, plasma, topical, 0.75 mg, first dose, Cohort 3, 0.75 mg tid (2.25 mg day^−1), geometric mean/%CV (range)",0.186 ng/mL
same,Tmax,"[1]; male, human, plasma, topical, 0.75 mg, t max, first dose, Cohort 1, 0.75 mg single dose, median (range)",24 h
same,Tmax,"[1]; male, human, plasma, topical, 0.75 mg, t max, first dose, Cohort 2, 0.75 mg bid (1.5 mg day^−1), median (range)",11.9 h
same,Tmax,"[1]; male, human, plasma, topical, 0.75 mg, t max, first dose, Cohort 3, 0.75 mg tid (2.25 mg day^−1), median (range)",7.92 h
same,AUC(0-t),"[1]; male, human, plasma, topical, 1.5 mg, AUC 0–8, first dose, Cohort 4, 1.5 mg tid (9.0 mg day^−1), geometric mean/%CV (range)",0.451 ng·h/mL
same,Cmax,"[1]; male, human, plasma, topical, 1.5 mg, first dose, Cohort 4, 1.5 mg tid (9.0 mg day^−1), geometric mean/%CV (range)",0.302 ng/mL
same,Tmax,"[1]; male, human, plasma, topical, 1.5 mg, t max, first dose, Cohort 4, 1.5 mg tid (9.0 mg day^−1), median (range)",8 h
same,day when steady state was reached,"[1]; multiple-dose regimens, plasma concentrations",7 days
